Measurements collected from several papers.
MDH2: Malate dehydrogenase, mitochondrial (MDH2, Sus scrofa, UniProt P00346)

| Structure (SMILES) | target | read-out | mode | method | setting | measurement | value |
| --- | --- | --- | --- | --- | --- | --- | --- |
| O=C(/C=C/c1ccc(-n2ccnc2)cc1)N1CCN(C(=O)c2ccco2)CC1 | Protein ENL, YEATS (MLLT1, Homo sapiens, UniProt Q03111) | binding | – | BLI | – | Kd | 14 µM |
| CCCCCCCCNc1cc(=O)[nH]c(=O)[nH]1 | G-protein coupled receptor 84 (Gpr84, Mus musculus, UniProt Q8CIM5) | cAMP | agonist | – | – | EC50 | 0.066 µM |
| CC(=O)N[C@@H](CCCNC(=N)N)C(=O)NCC(=O)NCC(=O)N1CCC[C@H]1B(O)O | Dipeptidyl peptidase 4 (DPP4, Homo sapiens, UniProt P27487) | enzyme activity | inhibitor | fluorescence | – | Ki | 0.322 µM |
| Cc1cnc(-c2ccc(-c3ccc(NC(=O)Nc4c(F)cc(F)cc4F)cc3F)c3c2C(=O)NC3)[nH]1 | NT-3 growth factor receptor (NTRK3, Homo sapiens, UniProt Q16288) | binding | – | competition with immobilised ligand | – | Kd | 0.0009 µM |
| CCCCCCCCCCCCCCCC(=O)OC[C@H](COP(=O)(O)OC1[C@H](O)[C@H](O)C(OP(=O)(O)O)[C@H](O)[C@H]1O)OC(=O)CCCCCCCCCCCCCCC (some centres unmarked) | Proto-oncogene tyrosine-protein kinase Src (SRC, Homo sapiens, UniProt P12931) | binding | – | fluorescence | – | Kd | 25.7 µM |
| O=S(=O)(Nc1ccc(-c2nc3cc(NS(=O)(=O)c4cccc5ccccc45)ccc3o2)cc1)c1cccc2ccccc12 | MDH2 | enzyme activity | inhibitor | – | – | IC50 | > 62.5 µM |
| CO[C@@H]1O[C@@H](C)[C@@H](O)[C@@H](O)[C@@H]1O | fleA (Aspergillus fumigatus, UniProt Q4WW81) | binding | – | ITC | – | Kd | 76.4 µM |
| CC(C)(C)n1nc(-c2ccc3nc(OC4CC4)ccc3c2)c(C(N)=O)c1N | RAC-alpha serine/threonine-protein kinase (AKT1, Homo sapiens, UniProt P31749) | cell-free assay | – | – | – | IC50 | > 10 µM |
| O=S(=O)(Nc1ccc(-c2nc3cc(NS(=O)(=O)c4ccccc4)ccc3o2)cc1)c1ccccc1 | MDH2 | enzyme activity | inhibitor | – | – | IC50 | > 62.5 µM |
| CNC(=O)c1cc2c(Oc3ccc(NC(=O)C4(C(=O)Nc5ccc(F)cc5)CC4)cc3)ccnc2cc1OC | Ephrin type-A receptor 2 (EPHA2, Homo sapiens, UniProt P29317) | enzyme activity | inhibitor | radiometric | – | IC50 | 0.054 µM |
| CC(C)C[C@H](NC(=O)[C@@H](N)CCCNC(=N)N)C(=O)N[C@@H](Cc1ccc(O)cc1)C(=O)N[C@@H](Cc1ccc(O)cc1)C(=O)N[C@@H](Cc1ccccc1)C(=O)N[C@@H](Cc1c[nH]c2ccccc12)C(=O)N[C@@H](CC(=O)O)C(=O)O | DNA dC->dU-editing enzyme APOBEC-3G (APOBEC3G, Homo sapiens, UniProt Q9HC16) | enzyme activity | inhibitor | – | – | Ki | ~0.65 µM |
| CCCN1CCN(c2ccc(-c3cncc(Cl)c3N3CCC4(CCNC4=O)CC3)cc2)CC1 | Serine/threonine-protein kinase D2 (PRKD2, Homo sapiens, UniProt Q9BZL6) | cell-free assay | – | – | lysate | Kd | 20 µM |
| Cc1cc2nc3c(=O)[nH]c(=O)nc-3n(C[C@H](O)[C@H](O)[C@H](O)COP(=O)(O)OP(=O)(O)OC[C@H]3O[C@@H](n4cnc5c(N)ncnc54)[C@H](O)[C@@H]3O)c2cc1C | Ataxin-2 (Homo sapiens, UniProt Q99700) | binding | – | – | lysate | Kd | 0.022 µM |
| O=C(Nc1ccc(Sc2nc3ccccc3s2)cc1)c1cccc(Br)c1O | MDH2 | enzyme activity | inhibitor | – | – | IC50 | > 62.5 µM |
